Data taken from ChEMBL document CHEMBL2046357, “Inhibitors of Dengue virus and West Nile virus proteases based on the aminobenzamide scaffold” (Bioorg Med Chem, 2012).
Active and inactive are the calls of the source. No cut-off for these calls is given here.

Key:
West Nile virus [1] = test: Inhibition of West Nile virus NS2B-NS3 protease expressed in Escherichia coli Top10F' at 25 uM pre-incubated for 15 mins before addition of Bz-NIe-Lys-Arg-Arg-AMC substrate by spectrofluorometry
How it was run: (§1)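 Enzyme (DENV2 protease 25 nM; WNV protease 28 nM) pre-incubated with compound for 15 min at room temperature in 200 mM Tris·HCl pH 9.5, 30% glycerol, with 1% v/v DMSO final. Reaction started with 5 μM substrate. Fluorescence (ex 380/em 460 nm) followed every 90 s for up to 30 min at 37 °C. Percent inhibition calculated against no-compound fluorescence. Aprotinin and DMSO served as controls. Triplicates, averaged.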

West Nile virus [2] = test: Inhibition of West Nile virus NS2B-NS3 protease expressed in Escherichia coli Top10F' at 10 uM pre-incubated for 15 mins before addition of Bz-NIe-Lys-Arg-Arg-AMC substrate by spectrofluorometry; how it was run: as §1
dengue virus type 2 [3] = test: Inhibition of Dengue virus 2 NS2B-NS3 protease expressed in Escherichia coli Top10F' at 10 uM pre-incubated for 15 mins before addition of Bz-NIe-Lys-Arg-Arg-AMC substrate by spectrofluorometry; how it was run: as §1
dengue virus type 2 [4] = test: Inhibition of Dengue virus 2 NS2B-NS3 protease expressed in Escherichia coli Top10F' at 25 uM pre-incubated for 15 mins before addition of Bz-NIe-Lys-Arg-Arg-AMC substrate by spectrofluorometry; how it was run: as §1
West Nile virus [5] = test: Competitive inhibition of West Nile virus NS2B-NS3 protease expressed in Escherichia coli Top10F' at 1 to 5 uM uM assessed as increase in Km of substrate pre-incubated for 15 mins before addition of Bz-NIe-Lys-Arg-Arg-AMC substrate by spectrofluorometry
How it was run: (§2)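 Inhibitor fixed at 0, 1.0, 3.0 or 5.0 μM; substrate varied 0–50 μM. Initial cleavage rates used to derive apparent Km and kcat. Ki taken from secondary plot of Km,app against inhibitor concentration. Duplicates, repeated three times.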

[6] = Inhibition of Dengue virus 2 NS2B-NS3 protease expressed in Escherichia coli Top10F' pre-incubated for 15 mins before addition of Bz-NIe-Lys-Arg-Arg-AMC substrate by spectrofluorometry; parameters: species or system dengue virus type 2
How it was run: (§3)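 Protease (DENV2 25 nM; WNV 28 nM) pre-incubated with compound for 15 min at room temperature in 200 mM Tris·HCl pH 9.5 with 30% glycerol. Then 5 μM substrate added, and fluorescence (ex 380/em 460 nm) read at 37 °C for up to 30 min.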

West Nile virus [7] = test: Competitive inhibition of West Nile virus NS2B-NS3 protease expressed in Escherichia coli Top10F' at 1 to 5 uM uM assessed as reduction in kcat/Km of substrate pre-incubated for 15 mins before addition of Bz-NIe-Lys-Arg-Arg-AMC substrate by spectrofluorometry; how it was run: as §2
[8] = Inhibition of West Nile virus NS2B-NS3 protease expressed in Escherichia coli Top10F' pre-incubated for 15 mins before addition of Bz-NIe-Lys-Arg-Arg-AMC substrate by spectrofluorometry; how it was run: as §3
[9] = 25 uM, in the assay text read “at 25 uM” for “at 10 uM”

| inhibition (West Nile virus [1]) | inhibition (West Nile virus [2]; [9]) | inhibition (dengue virus type 2 [3]) | inhibition (dengue virus type 2 [4]) | inhibition (West Nile virus [2]; 10 uM) | inhibition (West Nile virus [5]) | IC50 [6] | inhibition (West Nile virus [7]) | IC50 [8] | SMILES |
| --- | --- | --- | --- | --- | --- | --- | --- | --- | --- |
| inactive | inactive | inactive | inactive |  |  |  |  |  | O=C(NCc1cn(Cc2ccc(F)cc2)nn1)Nc1ccc(C(=O)NCCN2CCOCC2)cc1 |
| 58% |  | 39.4% | 52.5% | 46.5% |  |  |  |  | O=C(NCc1cn(Cc2ccccc2)nn1)Nc1ccc(C(=O)Nc2ccc(Oc3ccccc3)cc2)cc1 |
| inactive | inactive | inactive | inactive |  |  |  |  |  | O=C(NCc1cn(Cc2ccccc2)nn1)Nc1cccc(C(=O)NCCc2ccccc2)c1 |
| inactive | inactive | inactive | inactive |  |  |  |  |  | O=C(NCc1cn(CSc2ccccc2)nn1)Nc1ccc(C(=O)NCc2ccco2)cc1 |
| inactive | inactive | inactive | inactive |  |  |  |  |  | O=C(NCc1cn(CSc2ccccc2)nn1)Nc1ccc(C(=O)NCCc2ccccc2)cc1 |
| inactive | inactive | inactive | inactive |  |  |  |  |  | O=C(NCc1cn(CSc2ccccc2)nn1)Nc1ccc(C(=O)NCCN2CCOCC2)cc1 |
| inactive | inactive | inactive | inactive |  |  |  |  |  | O=C(NCc1cn(CSc2ccccc2)nn1)Nc1ccc(C(=O)Nc2ccc(Oc3ccccc3)cc2)cc1 |
| inactive | inactive | inactive | inactive |  |  |  |  |  | O=C(NCc1cn(CSc2ccccc2)nn1)Nc1ccc(C(=O)Nc2ccccc2)cc1 |
| inactive | inactive | inactive | inactive |  |  |  |  |  | O=C(NCc1cn(Cc2ccc(F)cc2)nn1)Nc1ccc(C(=O)Nc2ccccc2)cc1 |
| inactive | inactive | inactive | inactive |  |  |  |  |  | O=C(NCc1cn(Cc2ccccc2)nn1)Nc1cccc(C(=O)NCc2ccccc2)c1 |
| inactive | inactive | inactive | inactive |  |  |  |  |  | O=C(NCc1cn(Cc2ccccc2)nn1)Nc1ccc(C(=O)NCCN2CCOCC2)cc1 |
| 60.3% |  | 40.3% | 58.2% | 49.3% |  |  |  |  | O=C(NCc1cn(CSc2ccccc2)nn1)Nc1cccc(C(=O)Nc2cccc(Oc3ccccc3)c2)c1 |
| 82.3% |  | 55.3% | 76% | 58.8% | Active | 6.82 µM | Active | 5.51 µM | O=C(NCc1cn(Cc2ccc(F)cc2)nn1)Nc1ccc(C(=O)Nc2ccc(Oc3ccccc3)cc2)cc1 |
| inactive | inactive | inactive | inactive |  |  |  |  |  | O=C(NCc1cn(Cc2ccccc2)nn1)Nc1ccc(C(=O)Nc2cccc(Oc3ccccc3)c2)cc1 |
| inactive | inactive | inactive | inactive |  |  |  |  |  | O=C(NCc1cn(CSc2ccccc2)nn1)Nc1cccc(C(=O)NCc2ccccc2)c1 |
| inactive | inactive | inactive | inactive |  |  |  |  |  | O=C(NCc1cn(CSc2ccccc2)nn1)Nc1ccc(C(=O)NCc2ccccc2)cc1 |
| inactive | inactive | inactive | inactive |  |  |  |  |  | O=C(NCc1cn(Cc2ccc(F)cc2)nn1)Nc1ccc(C(=O)NCc2ccco2)cc1 |
| inactive | inactive | inactive | inactive |  |  |  |  |  | O=C(NCc1cn(Cc2ccccc2)nn1)Nc1ccc(C(=O)Nc2ccccc2)cc1 |
| inactive | inactive | inactive | inactive |  |  |  |  |  | O=C(NCc1cn(Cc2ccccc2)nn1)Nc1ccc(C(=O)NCc2ccco2)cc1 |
| 60.9% |  | 41.1% | 57% | 44.5% |  |  |  |  | O=C(NCc1cn(Cc2ccc(F)cc2)nn1)Nc1ccc(C(=O)Nc2cccc(Oc3ccccc3)c2)cc1 |
| inactive | inactive | inactive | inactive |  |  |  |  |  | O=C(NCc1cn(Cc2ccc(F)cc2)nn1)Nc1ccc(C(=O)NCc2ccccc2)cc1 |
| inactive | inactive | inactive | inactive |  |  |  |  |  | O=C(NCc1cn(Cc2ccccc2)nn1)Nc1cccc(C(=O)Nc2cccc(Oc3ccccc3)c2)c1 |
| inactive | inactive | inactive | inactive |  |  |  |  |  | O=C(NCc1cn(Cc2ccccc2)nn1)Nc1ccc(C(=O)NCCc2ccccc2)cc1 |
| inactive | inactive | inactive | inactive |  |  |  |  |  | O=C(NCc1cn(Cc2ccc(F)cc2)nn1)Nc1ccc(C(=O)NCCc2ccccc2)cc1 |
| inactive | inactive | inactive | inactive |  |  |  |  |  | O=C(NCc1cn(CSc2ccccc2)nn1)Nc1cccc(C(=O)NCCc2ccccc2)c1 |
| inactive | inactive | inactive | inactive |  |  |  |  |  | O=C(NCc1cn(Cc2ccccc2)nn1)Nc1ccc(C(=O)NCc2ccccc2)cc1 |
